Published values gathered from unrelated publications.
Compare with care: the assays were run in different laboratories.

CC1=NN(CNc2ccccc2[N+](=O)[O-])C(=O)C1=NNn1c(-c2ccccc2)nc2ccccc2c1=O — logP: 5.08
CS(=O)(=O)N1CCN(Cc2cc3nc(-c4cccc5[nH]ncc45)nc(N4CCOCC4)c3s2)CC1 — logP: 3.22
Clc1cc2c(c3ncccc13)OCN(CCc1ccccc1)C2 — logP: 4.54
CC1=NN(CNc2ccc(Cl)cc2)C(=O)C1=NNn1c(-c2ccccc2)nc2ccccc2c1=O — logP: 5.1
O=c1[nH]cc(F)c(=O)[nH]1 — logP (shake flask; water; 24 h): -0.46
N#Cc1[nH]nnc1-c1cccc(-c2cc(F)cc(C(F)(F)F)c2)c1 — logP (potentiometric): 5.2
Nc1nc2[nH]cc(CCc3ccc(C(=O)N[C@@H](CCC(=O)O)C(=O)O)cc3)c2c(=O)[nH]1 — logP (water; 24 h): -0.842
CC1=NN(CNC(=O)c2ccccc2)C(=O)C1=NNn1c(-c2ccccc2)nc2ccccc2c1=O — logP: 4.09
C=C[C@H]1C[N@@]2CC[C@H]1C[C@@H]2[C@@H](O)c1ccnc2ccc(OC)cc12 — logP (water): 2.84
CNCc1cc(-c2ccccc2F)n(S(=O)(=O)c2cccnc2)c1 — logP: 2.74
CC1=NN(CNC(=O)c2ccccn2)C(=O)C1=NNn1c(-c2ccccc2)nc2ccccc2c1=O — logP: 3.26
N#Cc1[nH]nnc1-c1cc(Cl)cc(/C=C/c2cccc(C(F)(F)F)c2)c1 — logP (potentiometric): 5.4
CC(=O)NCN1N=C(C)C(=NNn2c(-c3ccccc3)nc3ccccc3c2=O)C1=O — logP: 2.24
C=C(C)[C@@H]1CCC(C)=C[C@H]1c1c(O)cc(CCCCC)cc1O — logP: 7.11
CNC(=O)c1ccccc1Sc1ccc2c(/C=C/c3ccccn3)n[nH]c2c1 — logP: 3.1
CC(=O)c1ccccc1 — logP (water; 1 h): 1.51
